The results in this text go back to ChEMBL document CHEMBL1671840, “Design, Synthesis, and Preclinical Characterization of the Selective Androgen Receptor Modulator (SARM) RAD140” (ACS Med Chem Lett, 2011).

Active and inactive are the calls of the source. The calls are words filed in the database; no cut-off is given here. Some results are limits rather than exact numbers.

A short description of series [1]: Oral bioavailability in rat. It counts as ADME, organism-based. Conditions: in vivo.
A short description of series [2]: Half life in rat microsomes. It counts as ADME, Microsome.
A short description of series [3]: Half life in monkey microsomes. It counts as ADME, Macaca mulatta, Microsome. As to conditions: rhesus monkey.
Series [4] in a line: Half life in human microsomes. The class given is ADME, Microsome.
A short description of series [5]: Oral bioavailability in monkey. The class given is ADME, organism-based, Macaca mulatta. Conditions: rhesus monkey, in vivo.
The target of a further series is T1, Androgen receptor (Homo sapiens, UniProt P10275).
T1 sequence (P10275 whole entry): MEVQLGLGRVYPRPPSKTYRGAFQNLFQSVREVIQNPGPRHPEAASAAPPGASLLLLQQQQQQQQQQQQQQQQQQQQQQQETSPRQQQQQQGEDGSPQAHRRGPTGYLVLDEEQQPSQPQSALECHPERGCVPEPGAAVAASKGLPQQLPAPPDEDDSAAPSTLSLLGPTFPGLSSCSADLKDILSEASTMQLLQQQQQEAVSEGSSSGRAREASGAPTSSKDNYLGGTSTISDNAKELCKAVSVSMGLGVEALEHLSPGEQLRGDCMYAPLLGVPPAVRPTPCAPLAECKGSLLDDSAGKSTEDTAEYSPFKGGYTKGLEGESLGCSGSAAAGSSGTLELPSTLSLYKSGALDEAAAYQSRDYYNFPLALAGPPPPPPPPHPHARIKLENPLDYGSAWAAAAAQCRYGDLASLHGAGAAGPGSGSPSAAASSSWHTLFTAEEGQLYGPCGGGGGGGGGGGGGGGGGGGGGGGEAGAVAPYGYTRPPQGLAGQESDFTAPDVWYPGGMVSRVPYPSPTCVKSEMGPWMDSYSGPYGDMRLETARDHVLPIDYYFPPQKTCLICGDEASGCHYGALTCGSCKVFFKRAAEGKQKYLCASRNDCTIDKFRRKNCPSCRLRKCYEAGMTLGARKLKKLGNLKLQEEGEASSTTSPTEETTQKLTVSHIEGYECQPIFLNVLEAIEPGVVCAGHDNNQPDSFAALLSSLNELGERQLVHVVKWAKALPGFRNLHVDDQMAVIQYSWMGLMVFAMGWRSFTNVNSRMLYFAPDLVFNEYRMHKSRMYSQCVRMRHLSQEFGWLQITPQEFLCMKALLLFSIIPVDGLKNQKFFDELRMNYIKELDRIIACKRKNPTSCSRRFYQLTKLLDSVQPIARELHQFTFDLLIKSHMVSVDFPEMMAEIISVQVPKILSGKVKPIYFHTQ
Description: Displacement of fluorescent-tagged R1881 from androgen receptor after 4 hrs by fluorometric assay.

In a further series the target is T2, Progesterone receptor (Homo sapiens, UniProt P06401).
T2 sequence (P06401 whole entry): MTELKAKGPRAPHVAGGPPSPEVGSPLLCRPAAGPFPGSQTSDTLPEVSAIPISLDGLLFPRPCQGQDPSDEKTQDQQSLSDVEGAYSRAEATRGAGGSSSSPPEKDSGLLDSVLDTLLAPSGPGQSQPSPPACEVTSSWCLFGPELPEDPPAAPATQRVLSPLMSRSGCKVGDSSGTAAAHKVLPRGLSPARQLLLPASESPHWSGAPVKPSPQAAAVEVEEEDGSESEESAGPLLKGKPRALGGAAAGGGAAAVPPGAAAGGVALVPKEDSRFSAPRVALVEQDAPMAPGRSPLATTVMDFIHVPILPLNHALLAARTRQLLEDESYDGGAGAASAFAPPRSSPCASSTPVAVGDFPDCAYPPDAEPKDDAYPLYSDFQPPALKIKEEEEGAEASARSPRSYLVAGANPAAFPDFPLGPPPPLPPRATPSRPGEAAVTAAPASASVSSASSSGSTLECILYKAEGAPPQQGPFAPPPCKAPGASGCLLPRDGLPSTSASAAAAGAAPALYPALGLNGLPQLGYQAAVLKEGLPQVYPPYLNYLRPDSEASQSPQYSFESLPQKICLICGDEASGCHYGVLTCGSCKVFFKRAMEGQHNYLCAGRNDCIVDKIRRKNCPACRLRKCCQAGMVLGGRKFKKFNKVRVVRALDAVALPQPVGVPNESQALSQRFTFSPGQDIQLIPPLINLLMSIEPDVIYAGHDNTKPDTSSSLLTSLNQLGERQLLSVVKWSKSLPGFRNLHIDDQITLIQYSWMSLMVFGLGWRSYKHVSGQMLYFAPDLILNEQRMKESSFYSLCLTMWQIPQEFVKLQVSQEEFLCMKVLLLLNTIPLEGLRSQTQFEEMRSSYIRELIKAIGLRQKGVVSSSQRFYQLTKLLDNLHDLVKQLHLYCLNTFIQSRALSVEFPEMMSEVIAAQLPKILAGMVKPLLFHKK
Description: Binding affinity to progesterone receptor.

Series [6] has as its system Rattus norvegicus. Nature of the series: Androgenic activity in young intact rat assessed as increase of prostate weight at 30 mg/kg, po qd for 11 days. Conditions: Prostate gland. The class given is functional, organism-based. Further details: dose 30 mg/kg.
Series [7] has as its system Rattus norvegicus. Nature of the series: Androgenic activity in young intact rat assessed as increase of levator ani bulbocavernosus muscle weight at 0.1 mg/kg, po qd for 11 days. The class given is functional, organism-based. Further details: dose 0.1 mg/kg. Conditions: Muscle tissue.
Series [8] deals with Rattus norvegicus. Nature of the series: Androgenic activity in castrated immature rat assessed as increase of levator ani bulbocavernosus muscle weight at 0.03 mg/kg, po qd for 11 days. As to conditions: Muscle tissue. Further details: dose 0.03 mg/kg. It counts as functional, organism-based.
The test system of series [9] is Rattus norvegicus. Description: Androgenic activity in castrated immature rat assessed as increase of levator ani bulbocavernosus muscle weight at 0.3 mg/kg, po qd for 11 days. It counts as functional, organism-based. More on the design: dose 0.3 mg/kg. As to conditions: Muscle tissue.
Series [10] concerns Rattus norvegicus. Nature of the series: Androgenic activity in young intact rat assessed as increase of levator ani bulbocavernosus muscle weight at 0.3 mg/kg, po qd for 11 days. It counts as functional, organism-based. Further details: dose 0.3 mg/kg. As to conditions: Muscle tissue.
Series [11] deals with Rattus norvegicus. Nature of the series: Androgenic activity in young intact rat assessed as increase of levator ani bulbocavernosus muscle weight at 0.5 mg/kg, sc qd for 11 days. Conditions: Muscle tissue. It counts as functional, organism-based. More on the design: dose 0.5 mg/kg.
The subject of series [12] is Rattus norvegicus. Nature of the series: Androgenic activity in young intact rat assessed as increase of prostate weight at 0.5 mg/kg, sc qd for 11 days. The class given is functional, organism-based. Further details: dose 0.5 mg/kg. Conditions: Prostate gland.
Series [13] relates to Cynomolgus monkey. Nature of the series: Androgenic activity in cynomolgus monkey assessed as increase of body weight at 0.1 mg/kg, po qd for 28 days. It counts as functional, Macaca fascicularis. The gist of the method:
(§1)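 Monkeys in groups of 3, grouped from day -21 and weighed at each time point. Oral dosing at 0.01, 0.1 or 1 mg/kg for 28 days, then 21 days off-dose. Each animal's weight change over the pre-dose weeks served as baseline; baseline-subtracted change from day -1 to day 29 was tested statistically.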

Series [14] deals with Cynomolgus monkey. Nature of the series: Androgenic activity in cynomolgus monkey assessed as increase of body weight at 1 mg/kg, po qd for 28 days. It counts as functional, organism-based. More on the design: dose 1 mg/kg. As to conditions: Macaca fascicularis. The gist of the method:
as §1

The subject of series [15] is Cynomolgus monkey. Description: Androgenic activity in cynomolgus monkey assessed as effect on lean tissue weight at up to 1 mg/kg, po qd for 28 days measured after 24 hrs of last post dose. The class given is functional, organism-based. More on the design: dose 1 mg/kg. As to conditions: Macaca fascicularis. The gist of the method: (§2)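 Monkeys, 3 per group, dosed orally at 0.01, 0.1 or 1 mg/kg for 28 days. DEXA scans on day -2 and day 29 gave fat and lean tissue mass. Mean change per group, with SD.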

Series [16] concerns Cynomolgus monkey. Nature of the series: Androgenic activity in cynomolgus monkey assessed as effect on fat mass at up to 1 mg/kg, po qd for 28 days measured after 24 hrs of last post dose. The class given is functional, organism-based. More on the design: dose 1 mg/kg. Conditions: Macaca fascicularis. The gist of the method: as §2

As a reminder, the bioavailability is the share of a dose that reaches the circulation, judged against a reference dose that is usually intravenous. For `Cc1c(N[C@@H](c2nnc(-c3ccccc3)o2)[C@H](C)O)ccc(C#N)c1Cl`, the bioavailability in series [1] was < 5%.

A word on the half-life: it is the time in which the quantity being followed falls by half. As a reminder, the Ki is a measure of affinity in units of concentration, obtained from inhibition or displacement. By IC50 is commonly meant the concentration at which inhibition is half-maximal. Turning to `Cc1c(N[C@@H](c2nnc(-c3ccc(C#N)cc3)o2)[C@H](C)O)ccc(C#N)c1Cl` [RAD-140], the results for the bioavailability in series [1] and in series [5] were 27% and 65%, respectively. Besides, the half-life in [2], in series [3] and in series [4] was > 2 h each time. This compound also registered a Ki on Androgen receptor of 7 nM. On Progesterone receptor, this compound gave an IC50 of 750 nM. The outcome in the series with Rattus norvegicus [6], in the series on Cynomolgus monkey [15] and in the series on Cynomolgus monkey [16] was inactive. Moreover, the result in the series on Rattus norvegicus [7], with Rattus norvegicus [8], in the series on Rattus norvegicus [9], in the series with Rattus norvegicus [10], in the series with Rattus norvegicus [11] and with Rattus norvegicus [12] was Active. Also, the outcome with Cynomolgus monkey [14] was Active. The Activity in the series on Cynomolgus monkey [13] is given as 10%.
